# Assay outcomes deposited in PubChem BioAssay by several laboratories.
# Most compounds without a hit are left out; they make up all but 2.9% or so of the library.
# ABHD5-PLIN5 inh = inhibitors of human ABHD5-perilipin-5 interaction. Q00G26+Q8WTS1. Split G. princeps luciferase complementation, luminescence, 4 h. inhibition, % at 4 µM. 0.78% of 360,000 active. AID 602281;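 active = inhibition above the mean inhibition across every tested compound plus 3 SD, cut at about 22% in these data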;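 note: 0% = DMSO only wells and the 100% control is not disclosed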
# APOBEC3G inh = blocks human APOBEC3G single-stranded DNA deamination; recombinant A3G, ssDNA deamination FAM/TAMRA fluorescence; inhibition, % at 20 µM; 0.28% of 330,000 active; AID 493012;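 active = inhibition of at least 40% at 20 µM, with no more than 30% in the related APOBEC3A deaminase screen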;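 note: plate controls were DMSO wells with A3G for no effect and wells lacking A3G enzyme for full effect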
# Target sequence (Q9HC16 whole entry, looked up): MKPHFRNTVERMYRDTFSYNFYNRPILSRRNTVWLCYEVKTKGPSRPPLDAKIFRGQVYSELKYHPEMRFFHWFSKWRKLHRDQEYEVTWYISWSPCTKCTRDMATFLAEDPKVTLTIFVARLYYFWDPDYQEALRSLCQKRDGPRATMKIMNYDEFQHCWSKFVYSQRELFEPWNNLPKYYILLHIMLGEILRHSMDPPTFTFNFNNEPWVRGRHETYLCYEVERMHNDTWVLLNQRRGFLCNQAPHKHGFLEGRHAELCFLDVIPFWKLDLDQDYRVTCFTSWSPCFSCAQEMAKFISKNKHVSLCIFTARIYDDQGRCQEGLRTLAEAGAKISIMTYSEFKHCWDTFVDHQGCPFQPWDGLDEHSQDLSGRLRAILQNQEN
# HCV NS3 hel inh = blocks Hepatitis C virus NS3 helicase unwinding | NS3 helicase DNA unwinding, Cy5 molecular beacon fluorescence | inhibition, % at 10.9 µM | 0.56% of 290,000 active | AID 1800;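 active = inhibition above the mean of all tested compounds plus 3 SD, set per campaign, cut at about 35% in these data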;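 note: 0% = DMSO wells and 100% = thioflavine S control wells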
#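 Compound dosing – single dose, 10.9 µM nominal final, DMSO 0.8% final · System – NS3 helicase fragment of HCV · Buffer or medium – MOPS pH 6.5, MgCl2, DTT, Tween20, BSA · Signal – Cy5 beacon fluorescence read at start and 1 h · Also added – annealed dual-labelled DNA beacon duplex, ATP-started · Schedule – 1 h at 25 °C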
# A3A deaminase = human APOBEC3A DNA deaminase inhibition. recombinant A3A, FAM/TAMRA ssDNA deamination fluorescence. inhibition, % at 20 µM. 0.41% of 330,000 active. AID 493011;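 active = at least 40% inhibition at 20 µM here, with at most 30% in a related deaminase screen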;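 note: plate controls were A3A with DMSO for no effect and wells lacking A3A enzyme for full effect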
# Target sequence (P31941 whole entry, looked up): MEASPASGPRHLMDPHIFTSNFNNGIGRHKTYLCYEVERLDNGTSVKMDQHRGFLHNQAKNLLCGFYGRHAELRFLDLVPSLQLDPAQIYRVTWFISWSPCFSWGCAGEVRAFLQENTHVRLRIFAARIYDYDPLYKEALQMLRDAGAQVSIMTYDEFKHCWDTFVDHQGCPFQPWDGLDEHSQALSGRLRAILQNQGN
# HCV core dimer = blocks dimerization of HCV core protein | TR-FRET GST/Flag-core106 dimerization, 1536-well | inhibition, % at 5 µM | 0.33% of 300,000 active | AID 1899;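 active = inhibition above the mean of all tested compounds plus 3 SD, set per screening campaign, cut at about 45% in these data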
#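 Assay system – GST-tagged and Flag-tagged HCV core protein residues 1-106 · Quantity – core106 proteins, GST 13.5 nM and Flag 17 nM · Benchmarks – unlabelled core106 and no-GST-core106 wells · Read-out basis – percent inhibition of core106 dimerization signal · Detection – time-resolved FRET, ex 340 nm, em 617 and 671 nm · Schedule – 4 h at 22.5 °C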
# PRMT1 inh = blocks human protein arginine methyltransferase 1. inhibition, % at 2.79 µM. 1.3% of 370,000 active. Q99873. recombinant PRMT1, activity-based probe fluorescence polarization;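 active = inhibition above about 21% made by adding two undisclosed values, limit read from the data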
# NS3 hel confirm = HCV NS3 helicase inhibition, confirmation assay | inhibition, % at 10.9 µM | NS3 helicase DNA unwinding, Cy5 molecular beacon fluorescence | 31% of 1,600 active | AID 1943 | shares compounds with HCV NS3 hel inh;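 active = inhibition above the mean of all tested compounds plus 3 SD, cutoff set per campaign, cut at about 36% in these data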
# DNA FID counter = displaces DNA intercalator in HCV helicase counter-screen; 4% of 1,600 active; shares compounds with HCV NS3 hel inh; DNA fluorescent intercalator displacement, fluorescence; AID 1945; inhibition, % at 7.9 µM; in the data active = inhibition above about 37%;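 note: 0% = vehicle and 100% = reference compound; higher means more displacement of ethidium bromide from the DNA hairpin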
# DNA FID DR = displaces fluorescent intercalator from DNA, HCV helicase counter-screen. shares compounds with HCV NS3 hel inh. fluorescent intercalator displacement from DNA, fluorescence. IC50, µM. 120 tested, under 10 active; call rule not given here
# ABHD5 PLIN5 conf = confirmation of human ABHD5-PLIN5 interaction inhibitors; shares compounds with ABHD5-PLIN5 inh; 67% of 2,200 active; AID 651612; biochemical ABHD5-PLIN5 interaction, luminescence; inhibition, % at 4 µM; in the data active = inhibition above about 23%;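 note: 0% = DMSO vehicle wells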
# HNF4 counter = HNF4 split-luciferase signal hit, counter-screen; HNF4 dimerization, luminescence, biochemical; 77% of 2,200 active; shares compounds with ABHD5-PLIN5 inh; inhibition, % at 4 µM; AID 651674;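 active = mean inhibition across replicate wells exceeding the computed hit threshold, cut at about 13% in these data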;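 note: light from luciferase halves that rejoin when HNF4 fusion proteins dimerize; 0% = DMSO only wells and the 100% control is not given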
# * marks the source's active call; other numbers are inactive results; / = no result given.
SMILES,ABHD5-PLIN5 inh,APOBEC3G inh,HCV NS3 hel inh,A3A deaminase,HCV core dimer,PRMT1 inh,NS3 hel confirm,DNA FID counter,ABHD5 PLIN5 conf,HNF4 counter,others
Cc1ccc(NC(=O)C2=C(c3ccccc3)S(=O)(=O)CCS2(=O)=O)cc1,83.3*,2.7,38.3*,1.7,21.6,61.6*,58.8*,27.0,100.3*,110.3*,DNA FID DR=>79.4
CC(O)C(O)C(O)C(O)C1NCCS1 (stereo not drawn),-11.7,-2.7,6.3,-1.1,-3.3,19.8,/,/,/,/,
O=c1[nH]c(/C=C\c2cccc(Cl)c2)nc(O)c1[N+](=O)[O-],51.5*,-8.9,36.5*,-3.2,4.8,4.0,-11.8,1.0,87.9*,75.0*,
CC(NC(=O)/C=C/c1ccco1)c1nc2ccccc2n1Cc1cccc(Cl)c1 (stereo not drawn),25.7*,-1.8,36.3*,4.7,11.6,6.2,-9.8,-12.3,36.9*,58.3*,
CC(CCc1ccco1)NC(=O)CCc1nnc2ccc(NCc3ccccc3Cl)nn12 (stereo not drawn),42.6*,-3.9,61.5*,-3.5,16.9,13.2,4.2,-1.6,40.5*,/,
O=c1c2ccccc2sc2nc(C3CCCCC3)n(Cc3ccco3)c(=O)c12,26.4*,/,39.6*,/,/,17.9,26.7,-8.8,36.5*,42.6*,
CC1=CC(C)(C)Nc2ccc(OC(=O)CN3C(=O)c4cccc5cccc(c45)C3=O)cc21,31.5*,/,39.4*,/,7.4,11.2,-13.7,1.1,70.9*,8.1,
CCOc1ccc(OCCC(=O)OCC(=O)Nc2ccc3c(c2)OCO3)cc1,-3.5,-9.0,/,8.4,11.5,1.6,/,/,/,/,
Cc1cc(C)cc(C(=O)OCC(=O)NC(=O)NC2CCCC2)c1,-7.2,-7.0,/,-2.3,/,1.6,/,/,/,/,
Cc1ccc(S(=O)(=O)N(C(=O)c2ccco2)c2cc3sc(=O)oc3c3ccccc23)cc1,30.8*,7.9,40.4*,2.5,-8.4,83.7*,-8.4,-3.2,-17.6,109.3*,
CCOc1ccc(N(CC(=O)Nc2ccccc2Cl)S(C)(=O)=O)cc1,-11.3,0.7,-6.8,1.5,-8.6,1.3,/,/,/,/,
CC(CCN1CCC(C(O)(c2ccccc2)c2ccccc2)CC1)Oc1cccc(C(F)(F)F)c1 (stereo not drawn),/,/,/,/,/,1.9,/,/,/,/,
COc1ccc(-c2csc(C(O)c3ccc(F)c(OC)c3)n2)cc1 (stereo not drawn),5.5,/,/,/,/,-2.5,/,/,/,/,
O=C1CC(c2ccc(Cl)cc2)CC(=O)C1CS(=O)(=O)c1ccccc1 (stereo not drawn),25.4*,4.3,36.2*,5.8,6.1,20.2,69.6*,-13.7,43.1*,82.8*,
O=C1CCCC2=C1[C@@]1(O[C@H]3C=CC=CN23)C(=O)N(c2ccccc2)c2ccccc21,/,/,/,/,/,-6.5,/,/,/,/,
CC(=O)Nc1ccc(C=NNc2ccc(S(=O)(=O)Nc3ccccc3C(=O)O)cc2[N+](=O)[O-])cc1,-1.7,-8.5,/,-3.8,/,10.9,/,/,/,/,
COc1ccc([C@H]2C(C(=O)O)=C[C@@H](C(C)(C)C)N2S(=O)(=O)c2ccccc2)cc1,-1.1,-2.4,/,-0.4,/,-0.7,/,/,/,/,
O=C1NC(=Nc2ccccc2)S/C1=C\C=C\c1ccco1,25.1*,49.4,43.8*,61.1,20.8,20.5,3.0,-1.6,35.8*,54.8*,
Cc1ccc(-c2nc3c(c(=O)c4ccccc4n3C)c(=O)n2Cc2ccco2)cc1,37.2*,8.0,38.1*,4.4,21.4,22.5*,22.8,-5.5,18.8,13.4*,
C[C@H]1C(=O)N2[C@@H](C[C@]3(c4c[nH]c5ccccc45)c4ccccc4N(S(=O)(=O)c4ccccc4)[C@H]23)C(=O)N1C,/,/,/,/,/,-0.9,/,/,/,/,
CCC(C(=O)O)n1nnc(-c2ccc(OCc3ccccc3)c(OC)c2)n1 (stereo not drawn),/,-12.4,-5.1,-4.0,5.7,3.4,/,/,/,/,
O=C(CCl)Nc1nc(-c2ccco2)c(-c2ccco2)s1,37.2*,66.7,60.9*,77.9,8.8,31.8*,63.3*,35.8,36.0*,53.7*,DNA FID DR=>79.4
O=C(Nc1ccccc1)c1ccc2nc(-c3ccco3)c(-c3ccco3)nc2c1,30.2*,76.1,45.8*,76.6,75.2*,37.7*,78.0*,52.9*,48.6*,31.6*,
[C-]#[N+][C@]12C(=O)[C@H](C=C(Cl)[C@@]1(C)C=C)C(C)(C)[C@H]1C(=O)N(C)c3cccc2c31,/,/,/,/,/,-1.4,/,/,/,/,
Cc1ccc(-n2nc(-c3ccco3)cc2C(=O)O)c(C)c1,31.2*,/,46.9*,/,/,20.5,26.2,-4.9,23.0*,27.2*,
SMILES,ABHD5-PLIN5 inh,APOBEC3G inh,HCV NS3 hel inh,A3A deaminase,HCV core dimer,PRMT1 inh,NS3 hel confirm,DNA FID counter,ABHD5 PLIN5 conf,HNF4 counter,others
COC(=O)c1nc2nc(-c3cccs3)cc(C(F)(F)F)n2n1,1.6,-3.1,-14.8,-3.6,-0.7,-0.9,/,/,/,/,
Cc1cc(F)cc(-c2cc(C(=O)NCc3ccccn3)[nH]n2)c1,-1.4,/,/,/,/,3.4,/,/,/,/,
Cc1ccc(C(=O)c2c(C)oc3c2C(=O)C(=O)c2ccccc2-3)cc1,51.2*,-8.7,36.1*,-2.5,11.2,/,-8.6,-7.3,83.9*,60.1*,
COc1ccc(C2CC(=O)C(CS(=O)(=O)c3ccccc3)C(=O)C2)cc1 (stereo not drawn),41.5*,-2.4,42.7*,2.8,-2.0,9.1,-4.7,-35.5,53.2*,102.0*,
CN(C)CCN(C(=O)c1ccco1)c1nc2cc3c(cc2s1)OCCO3,0.3,-2.4,-2.7,-1.4,4.0,-1.5,/,/,/,/,
CCN(CC)Cc1cc(C(=O)O)c(C)o1,0.9,-8.6,-17.0,-2.2,4.0,1.9,/,/,/,/,
CSc1sc(-c2ccnc(SCC(=O)C(C)(C)C)n2)c2c1C(=O)CC(C)(C)C2,23.3*,-5.9,56.4*,-0.9,8.3,1.4,-8.7,-20.9,-5.2,-4.8,
COc1ccc2nc3ccccc3nc2c1N,37.9*,7.8,50.0*,-1.6,-44.2,13.0,-8.6,7.0,-0.2,10.4,
C#CCOc1c(/C=C\c2nc(O)c([N+](=O)[O-])c(=O)[nH]2)cc(Br)cc1OC,45.8*,-7.4,44.7*,-5.5,33.4,1.9,26.2,4.4,83.0*,74.3*,
COc1ccc(N/C(C)=C/C(=O)c2ccccc2)cc1,4.9,-2.4,1.7,0.0,4.2,-5.0,/,/,/,/,
